The text below walks through data of ChEMBL document CHEMBL3774334, “New cytotoxic neo-clerodane diterpenoids from Scutellaria strigillosa” (Bioorg Med Chem Lett, 2016).

What all share (assay type): functional, cell-based
The subject of one experiment is P388. As to the kind of experiment: Cytotoxicity against mouse P388 cells assessed as growth inhibition after 72 hrs by MTT assay. The conditions noted are these: P388, 72 h. In outline: (§1)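 MTT read-out of cell growth, method as in an earlier report. IC50 is the concentration giving 50% inhibition of cell growth. Etoposide and cisplatin were run as positive controls.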
Background: Tetrazolium dyes change colour on reduction, which living cells bring about.

Experiment [1] in a line: Cytotoxicity against human HONE1 cells assessed as growth inhibition after 72 hrs by MTT assay. The following applies: HONE1, 72 h. In outline: as §1
Another experiment concerns HT-29. As to the kind of experiment: Cytotoxicity against human HT-29 cells assessed as growth inhibition after 72 hrs by MTT assay. The following applies: HT-29, 72 h. In outline:
as §1

A further experiment relates to MCF7. As to the kind of experiment: Cytotoxicity against human MCF7 cells assessed as growth inhibition after 72 hrs by MTT assay. The conditions noted are these: MCF7, 72 h. In outline:
as §1

For the compound `CC(=O)O[C@H]1[C@H](OC(C)=O)[C@]2(C)O[C@]3(COC(=O)C3)C[C@H](OC(=O)c3ccccc3)[C@]2(C)[C@H]2CCC=C(C)[C@]12C`, the half-inhibitory concentration (IC50) in the experiment on P388 came to 5.2 µM; in experiment [1] it was 4.2 µM; in the experiment on HT-29, 4.1 µM; in the experiment on MCF7, 6 µM.

Regarding `CC1=CCC[C@H]2[C@@]1(C)[C@@H](OC(=O)c1ccccc1)[C@H](OC(=O)C(O)C(C)C)[C@](C)(O)[C@]2(C)/C=C/C1=CC(=O)OC1` (stereo partly specified), the half-maximal inhibitory concentration (IC50) was 7.1 µM in the experiment on P388, 3.9 µM in experiment [1], 6.4 µM in the experiment with HT-29 and 7.7 µM in the experiment on MCF7.

Take `CC1=CCC[C@H]2[C@@]1(C)[C@@H](OC(=O)c1cccnc1)[C@H](OC(=O)c1ccccc1)[C@]1(C)O[C@]3(COC(=O)C3)C[C@H](OC(=O)c3cccnc3)[C@]21C`: the IC50 in the experiment with P388 stood at 5.8 µM; in experiment [1] it was 3.5 µM; with HT-29, 4.7 µM; in the experiment on MCF7 it was 5.7 µM.

For the compound `COc1cc([C@@H]2c3cc4c(cc3[C@@H](O[C@@H]3O[C@@H]5CO[C@@H](C)O[C@H]5[C@H](O)[C@H]3O)[C@H]3COC(=O)[C@H]23)OCO4)cc(OC)c1O` [ETOPOSIDE], the 50% inhibitory concentration (IC50) in the experiment on P388 was determined as 1.3 µM; in experiment [1] it was 1.2 µM; with HT-29, 2 µM; in the experiment on MCF7 it was 2.2 µM.

For orientation: IC50 means the concentration at which inhibition is half-maximal.
